# Results taken from PMC6598675 (Science signaling, 2019).
# “And” between values parts separate entries of the source, which are not always exact repeats. Equal values may be shown once. “Also recorded” adds a separate entry of the source.
# B1: CD80: murine costimulatory ligand CD80 (B7), recombinant, secreted, truncated ectodomain with a flexible linker and decahistidine tag (protein, UniProt Q00609 38-246, looked up)
# extracellular domain: VDEQLSKSVKDKVLLPCRYNSPHEDESEDRIYWQKHDKVVLSVIAGKLKVWPEYKNRTLYDNTTYSLIILGLVLSDRGTYSCVVQKKERGTYEVKHLALVKLSIKADFSTPNITESGNPSADTKRITCFASGGFPKPRFSWLENGRELPGINTTISQDPESELYTISSQLDFNTTRNHTIKCLIKYGDAHVSEDFTWEKPPEDPPDSKN
# modifications: extracellular domain flexible linker and decahistidine tag
# What was measured:
# [1] = system: primary mouse T cells (AND TCR transgenic), NFAT; assay: NFAT nuclear translocation of AND TCR T cells on pMHC supported bilayers; type: cell-based; conditions: for agonist strength (in words): AND TCR
# Procedure, shortened: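 Primary AND TCR-transgenic mouse T cells were retrovirally spinfected with NFAT-GFP (polybrene 4 μg/ml, days 3–4 post-activation) and sorted; most runs used NFAT-mCherry. Cells were added at 37°C onto Ni-chelating supported bilayers carrying His-tagged ICAM-1 (100–200 μm−2) and peptide-loaded MHC (0.1–2 μm−2). Landing was scored by RICM. NFAT activation was the nuclear/cytosolic intensity ratio. Threshold was the density near half-maximal response, with >30 cells per condition over five experiments.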
# AND TCR T cells [2] = type: cell-based, mouse
# Procedure, shortened: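 For each T cell, binding events and total dwell time were counted from RICM landing to first NFAT translocation. Counts were corrected for undetected prebleached events and for short events (0.8 s up to the time-lapse interval). Costimulation used His10-tagged recombinant murine CD80 ectodomain on the bilayer at 100–300 molecules/μm2. There were 7–15 cells per condition from three to seven experiments.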
# AND TCR T cells [3] = type: cell-based, mouse; remark: listed apart in the source
# AND TCR [4] = assay: Calculated probability of long-dwelling pMHC-TCR binding events; design: species or system mouse; conditions: single exponential unbinding kinetics from mean dwell time
# Procedure, shortened: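 The probability that a binding event lasts 40 s was calculated assuming single-exponential unbinding at the fitted, photobleaching-corrected mean dwell time. The 40 s receptor-level threshold came from spatiotemporal correlation analysis of pMHC trajectories grouped into signaling clusters.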
# AND TCR [5] = assay: Single-molecule TIRF imaging of pMHC-TCR binding events; design: species or system mouse; conditions: for pMHC-TCR binding / mobility under T cell (in words): 37°C, single-molecule TIRF
# Procedure, shortened: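 Atto647N-peptide-MHC binding under live T cells was imaged at 37°C by single-molecule TIRF, either at 2.5 mW/cm2 with 20 ms exposures or at 0.1 mW/cm2 with 500 ms exposures. Single-step unbinding was confirmed by Bayesian change-point detection. Dwell-time distributions (>3000 trajectories, ≥25 cells) were fitted to a single exponential and corrected for photobleaching using bilayer pMHC imaged under identical conditions. Bound fraction was normalised to RICM contact area.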
# 5c.c7 recombinant TCR = 5c.c7 recombinant TCR binding to MCC pMHC; ref [9], [10]; cited from earlier work
# [6] = low T102S pMHC density, cells that activated NFAT
molecule,measurement,setting,value
ANERADLIAYLKQASK [T102S pMHC],agonist strength (in words),[1],weak agonist
same,NFAT activation probability at low density,[1]; low T102S density,5% and ~ 5%
same,time to NFAT translocation (comparison in words),[1]; low T102S density vs threshold densities,took longer to translocate NFAT than those at threshold densities of either MCC or T102S pMHCs
same,NFAT activation probability at threshold density,[1]; threshold pMHC density,32%
same,rate of dwell time accumulation (in words),"AND TCR T cells [2]; low T102S density, activating cells vs cells that did not activate",indistinguishable from cells that did not active NFAT at threshold densities
same,"number of correlated pMHC tracks, activating cells","AND TCR T cells [3]; low T102S pMHC density, 30-s window, cells that activated NFAT",between two and nine correlated pMHC tracks
same,"number of correlated pMHC tracks, nonactivating cells","AND TCR T cells [3]; low T102S pMHC density, 30-s window, cells that did not activate NFAT",zero to three correlated pMHC tracks
same,"binding events within 2 mm and 30 s of another binding event, activating cells",AND TCR T cells [3]; [6],90%
same,effective mean dwell time after spatiotemporal correlation (in words),AND TCR T cells [3]; [6],could resemble long-dwelling MCC pMHC binding inputs in terms of mean dwell time
same,"binding events within the same space and time (2 mm, 30 s), nonactivating cells","AND TCR T cells [3]; low T102S pMHC density, cells that did not activate NFAT",68%
same,number of spatiotemporally correlated tracks (comparison in words),AND TCR T cells [3]; threshold conditions,more spatiotemporally correlated pMHC tracks than those exposed to MCC
same,probability that a pMHC-TCR binding event dwells for 40 s,AND TCR [4],0.02
"ANERADLIAYLKQATK [MCC pMHC, Moth cytochrome C 88–103 peptide]",pMHC-TCR binding / mobility under T cell (in words),AND TCR [5],bimodal mobility under a T cell (cyan) and unimodal mobility on the free supported membrane; also recorded: a substantial fraction of the all pMHC under the T cell are bound as long-lived species
same,difference in affinity MCC pMHC vs T102S pMHC,AND TCR [5]; range covered by strong and weak agonist,fivefold
same,agonist strength (in words),[1],strong agonist
same,probability that a pMHC-TCR binding event dwells for 40 s,AND TCR [4],0.43
same,"mean dwell time (<τoff>), 5c.c7 TCR",5c.c7 recombinant TCR,7.2 s
ANERADLIAYPKAATKF [K3 pMHC],agonist strength (in words),[1],moderate agonist
"ANERAELIAYLTQAAKGGSC [null pMHC, reference compound]",pMHC-TCR binding / mobility under T cell (in words),AND TCR [5],did not exhibit slowed pMHC-TCR complexes
B1,effect of costimulation on activation (in words),"AND TCR T cells [2]; CD80 on bilayer, 100 to 300 molecules/μm^2, cells that activated NFAT","cells that activated NFAT experienced a decrease in the time to activation, accumulated binding events, and cumulative dwell time"
